# Activity calls are given as the source filed them. The calls are words filed in the database; no cut-off is given here.
# Assays:
# [1] = Cytotoxicity against human SH-SY5Y cells assessed as cell viability at 300 uM by MTT assay; assay type: cell-based; conditions: read-out: Activity
# Summary of the method: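 SH-SY5Y human neuroblastoma cells were exposed to cumene hydroperoxide (CHP) or tert-butyl hydroperoxide (TBHP) at 300 µM for 3 h. Viability was read by MTT assay and expressed relative to untreated control cultures set as 100%. Values are mean ± SEM, n = 3, compared by ANOVA.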
# SH-SY5Y [2] = experiment: Neuroprotective activity in human SH-SY5Y cells assessed as inhibition of CHP and TBHP-induced cell death at 10 uM incubated for 30 mins prior to challenge measured after 3 hrs by MTT assay; assay type: functional, cell-based
# Summary of the method: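 SH-SY5Y human neuroblastoma cells pretreated with compound at 10 µM for 30 min, then exposed to cumene hydroperoxide (CHP) or tert-butyl hydroperoxide (TBHP) at 300 µM for 3 h. Viability read by MTT and expressed relative to untreated control set as 100%. Mean ± SEM, n = 3; ANOVA.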
# SH-SY5Y [3] = experiment: Neuroprotective activity in human SH-SY5Y cells assessed as inhibition of MPP+-induced cell death after 24 hrs by MTT assay; assay type: functional, cell-based
# Summary of the method: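 SH-SY5Y neuroblastoma cells co-treated with MPP+ (1 mM) and compound (10–30 µM) at the same time for 24 h. MTT read-out, given as percent viability versus control without MPP+. Mean ± SEM, n = 4; ANOVA.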
# SH-SY5Y [4] = experiment: Neuroprotective activity in MPP+-stimulated human SH-SY5Y cells assessed as cell survival at 30 uM measured 24 hrs after MPP+-challenge by MTT assay; assay type: functional; conditions: read-out: Survival
# Summary of the method: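 SH-SY5Y neuroblastoma cells were co-treated with MPP+ (1 mM) and test compound (10–30 µM) for 24 h, with no pretreatment. Viability was read by MTT assay and given as percent of control without MPP+. Values are mean ± SEM, n = 4, compared by ANOVA.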
compound,measurement,setting,value
CC(C)(C)OO [TERT-BUTYL HYDROPEROXIDE],viability at 300 µM,[1],72%
C=CCc1ccc(O)c(-c2ccc(O)c(CCC)c2)c1,inhibition,SH-SY5Y [2],Active
same,inhibition,SH-SY5Y [3],Dose-dependent effect
same,viability at 30 µM,SH-SY5Y [4],87%
C=CCc1cc(-c2cccc(O)c2CC=C)ccc1O,inhibition,SH-SY5Y [2],Active
same,inhibition,SH-SY5Y [3],Dose-dependent effect
same,viability at 30 µM,SH-SY5Y [4],79%
C=CCc1cc(-c2cc(CCC)ccc2O)ccc1O,inhibition,SH-SY5Y [2],Active
same,inhibition,SH-SY5Y [3],Dose-dependent effect
same,viability at 30 µM,SH-SY5Y [4],83%
CC(C)(OO)c1ccccc1 [CUMENE HYDROPEROXIDE],viability at 300 µM,[1],64%
CCCc1ccc(O)c(-c2ccc(O)c(CCC)c2)c1,inhibition,SH-SY5Y [2],Active
same,inhibition,SH-SY5Y [3],Dose-dependent effect
same,viability at 30 µM,SH-SY5Y [4],91%
C=CCc1ccc(O)c(-c2ccc(O)c(CC=C)c2)c1,inhibition,SH-SY5Y [2],Active
same,inhibition,SH-SY5Y [3],Dose-dependent effect
C#CCc1ccc(O)c(-c2ccc(O)c(CC=C)c2)c1,inhibition,SH-SY5Y [2],Active
same,inhibition,SH-SY5Y [3],Dose-dependent effect
same,viability at 30 µM,SH-SY5Y [4],80%
C=CCc1cc(-c2ccc(O)c(CC=C)c2)ccc1O,inhibition,SH-SY5Y [2],Active
same,inhibition,SH-SY5Y [3],Dose-dependent effect

# — ChEMBL document CHEMBL1932954, “An expedient synthesis of honokiol and its analogues as potential neuropreventive agents” (Bioorg Med Chem Lett, 2012)
